The source of these data is ChEMBL document CHEMBL2434876, “Design, synthesis and biological evaluation of 2-substituted quinolines as potential antileishmanial agents” (Eur J Med Chem, 2013).

Data set [1] in a line: Oral bioavailability in Swiss Albino mouse at 50 mg/kg by LC-MS/MS analysis. The conditions noted are these: in vivo. Format: ADME, organism-based. The method, boiled down: (§1)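 Male Swiss Albino mice, 8-12 weeks, 30-40 g, fasted 4 h pre-dose and fed 4 h post-dose. Parallel groups: 10 mg/kg IV tail-vein bolus or 50 mg/kg oral gavage. Sparse sampling, 3 mice per time point, from 0.083 (IV only) to 24 h. K2EDTA plasma analysed by LC-MS/MS (calibration 1–1000 ng/mL). Non-compartmental parameters; bioavailability from dose-normalized AUC ratio versus IV.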

In data set [2] the test system is Leishmania donovani. As to the kind of experiment: Antileishmanial activity against Leishmania donovani MHOM/IN/80/Dd8 amastigotes infected in golden hamster assessed as parasite growth inhibition at 50 mg/kg, ip bid for 5 days measured on day 7 by Giemsa staining assay. Format: functional. The conditions noted are these: MHOM/IN/80/Dd8, ip, route intraperitoneal, read-out: GI. Put shortly: (§2)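 Inbred golden hamsters, 40-45 g, infected intracardially with 1 x 10^7 L. donovani amastigotes. Animals with +1 spleen biopsy grade (5-15 amastigotes/100 nuclei) were randomized, 5-6 per group. Dosing in distilled water/PBS began 48 h after biopsy and ran 5 consecutive days. Post-treatment spleen biopsy on day 7, Giemsa count; percent inhibition corrected for initial count and untreated-control increase.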

Data set [3] in a line: Elimination half life in Swiss Albino mouse at 10 mg/kg, iv by LC-MS/MS analysis. Set-up: dose 10 mg/kg, route intravenous. It is filed as ADME, organism-based. Conditions: in vivo, read-out: beta t1/2 (converted). Put shortly:
as §1

Data set [4] in a line: Plasma clearance in Swiss Albino mouse at 10 mg/kg, iv by LC-MS/MS analysis. Format: ADME, organism-based. More on the design: dose 10 mg/kg, route intravenous. Put shortly: as §1
A short description of data set [5]: Volume of distribution at steady state in Swiss Albino mouse at 10 mg/kg, iv by LC-MS/MS analysis. Format: ADME, organism-based. More on the design: dose 10 mg/kg, route intravenous. The conditions noted are these: in vivo, read-out: Vdss. The method, boiled down: as §1
In data set [6] the test system is Leishmania donovani. The data set is described as follows: Antileishmanial activity against Leishmania donovani MHOM/IN/80/Dd8 amastigotes infected in golden hamster assessed as parasite growth inhibition at 50 mg/kg, ip qd for 5 days measured on day 7 by Giemsa staining assay. It is filed as functional. The conditions noted are these: MHOM/IN/80/Dd8, ip, route intraperitoneal, read-out: GI. Put shortly:
as §2

Data set [7] in a line: Cmax in Swiss Albino mouse at 50 mg/kg, po by LC-MS/MS analysis. Set-up: dose 50 mg/kg, route oral. The conditions noted are these: in vivo. Format: ADME, organism-based. Put shortly: as §1
The nature of data set [8]: AUC (infinity) in Swiss Albino mouse at 10 mg/kg, iv by LC-MS/MS analysis. Format: ADME, organism-based. More on the design: time infinity, dose 10 mg/kg, route intravenous. The conditions noted are these: plasma. Put shortly:
as §1

The nature of data set [9]: AUClast in Swiss Albino mouse at 50 mg/kg, po by LC-MS/MS analysis. It is filed as ADME, organism-based. More on the design: time 0 - last, dose 50 mg/kg, route oral. The conditions noted are these: plasma. Put shortly: as §1
Data set [10] can be described thus: Cmax in Swiss Albino mouse at 10 mg/kg, iv by LC-MS/MS analysis. Set-up: dose 10 mg/kg, route intravenous. It is filed as ADME, organism-based. The conditions noted are these: in vivo. Put shortly:
as §1

Data set [11] is described as follows: Drug metabolism in human liver microsomes at 1 uM after 30 mins by LC-MS/MS analysis. Conditions: read-out: Drug metabolism. Format: ADME, Microsome. The method, boiled down:
(§3)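 Liver microsomes (1 mg/mL protein) in sodium phosphate buffer pH 7.4 with 5 mM NADPH, preincubated 10 min at 37°C. Test compound taken from a 200 µM acetonitrile:DMSO (96:4) stock. Samples analysed by LC/MS/MS as analyte/internal standard peak-area ratio. Percent metabolized at 30 min relative to 0 min; NADPH-free controls run in parallel.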
In general terms: Liver microsomes are a subcellular fraction often used to study metabolism.

A short description of data set [12]: Metabolic stability in plasma (unknown origin). Format: ADME, cell-free.
The nature of data set [13]: Drug metabolism in mouse liver microsomes at 1 uM after 30 mins by LC-MS/MS analysis. Format: ADME, Microsome. Conditions: read-out: Drug metabolism. The method, boiled down: as §3
Data set [14] is described as follows: AUClast in Swiss Albino mouse at 10 mg/kg, iv by LC-MS/MS analysis. Set-up: time 0 - last, dose 10 mg/kg, route intravenous. It is filed as ADME, organism-based. The conditions noted are these: plasma. Put shortly: as §1
Data set [15] in a line: Selectivity index, ratio of CC50 for African green monkey Vero cells to IC50 for Leishmania donovani MHOM/IN/80/Dd8 amastigotes. It is filed as functional. The method, boiled down: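 Selectivity index is Vero CC50 divided by IC50 against intracellular L. donovani amastigotes in J774A.1 cells, each measured over 72 h.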
Data set [16] can be described thus: Metabolic stability in whole blood (unknown origin). It is filed as ADME, tissue-based.
Data set [17] can be described thus: Cytotoxicity against African green monkey Vero cells after 72 hrs by MTT assay. The conditions noted are these: chlorocebus sabaeus. It is filed as cell-based. The method, boiled down:
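Exponentially growing Vero cells (1 x 10^5/well) exposed 72 h at 37°C, 5% CO2, to 7-point threefold dilutions from 400 µM (DMSO stocks diluted in medium), with DMSO vehicle controls. MTT added for 2 h, formazan dissolved in DMSO, absorbance read at 544 nm. CC50 is the concentration halving viability versus medium-only cells; mean of two independent experiments.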
A general note: Tetrazolium assays rely on reduction of a dye to a coloured formazan, in cell work by metabolically active cells.

Data set [18] in a line: Drug metabolism in hamster liver microsomes at 1 uM after 30 mins by LC-MS/MS analysis. Format: ADME, Microsome. Conditions: cricetinae, read-out: Drug metabolism. Put shortly:
as §3

The nature of data set [19]: Tmax in Swiss Albino mouse at 50 mg/kg, po by LC-MS/MS analysis. It is filed as ADME, organism-based. Set-up: dose 50 mg/kg, route oral. The conditions noted are these: in vivo. Put shortly:
as §1

Data set [20] deals with Leishmania donovani. The data set is described as follows: Antileishmanial activity against Leishmania donovani MHOM/IN/80/Dd8 amastigotes infected in mouse J774A1 cells assessed as parasite growth inhibition after 72 hrs by luciferase reporter gene assay. It is filed as functional, organism-based. The conditions noted are these: MHOM/IN/80/Dd8, J774.A1, 72 h. Put shortly: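 J774A.1 macrophages (4 x 10^3/well) in RPMI-1640 with 10% FCS for 24 h, then infected with stationary-phase luciferase-expressing promastigotes (4 x 10^4/well). Non-internalized parasites washed off after 24 h. Compounds given as 7-point serial dilution from 100 µM for 72 h at 37°C. Steady-Glo luminescence read; IC50 from four-parameter Hill fit, mean of two independent experiments.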
A general note: A reporter such as luciferase makes a cellular process visible.

Data set [21] is described as follows: Tmax in Swiss Albino mouse at 10 mg/kg, iv by LC-MS/MS analysis. Conditions: in vivo. More on the design: dose 10 mg/kg, route intravenous. It is filed as ADME, organism-based. The method, boiled down:
as §1

In the case of `OC/C=C/c1cc(N2CCOCC2)c2cc(Cl)c(F)cc2n1`, the bioavailability (in general, dose-corrected exposure relative to a reference, in per cent) in data set [1] was found to be 0.7%. The inhibition in vivo at 50 mg/kg in [2] was 77.2%; in [6], 25.4%. For the same molecule, the half-life in data set [3] is 28.2 min. Also, in data set [4], the clearance (in general, a measure of how efficiently the substance is removed, as volume per time) worked out at 865 mL/min/kg. The Vd in data set [5] turned out to be 7.54 L/kg. For the same molecule, the Cmax – broadly, the peak of the concentration-time curve – in data set [7] worked out at 19.7 ng/mL; in data set [10], 2230 ng/mL. Moreover, the total exposure AUC(0-inf) (in general, total exposure, with the tail of the curve extrapolated) in data set [8] came out at 193 ng·h/mL. Also, the AUC(0-t) – broadly, exposure summed from dosing to a finite time, without extrapolation to infinity – is 6.88 ng·h/mL in data set [9] and 193 ng·h/mL in data set [14]. Also, the metabolised at 0.5 h, 1 µM was 35% in data set [11], 45% in data set [13] and 66% in [18]. For the same molecule, the Stability result is “Stable” in [12] and “Unstable” in data set [16]. In addition, in [15], the “Ratio CC50/IC50” value stood at 187.5. Also, the CC50 (in general, the concentration that lowers cell viability or growth by half) at 72 h in data set [17] worked out at 41.2 µM. Moreover, the Tmax (usually the time from dosing to the highest level) was determined as 15 min in data set [19] and 4.8 min in [21]. Further, the IC50 (as a rule, the midpoint of a concentration-inhibition curve) in data set [20] came out at 0.22 µM.
